Results from ChEMBL document CHEMBL4689842, “EUbOPEN Chemogenomics Library wave 1” (2021).
Several values for one entry are separate records, joined by “and”; a condition that tells them apart may be missing. Equal entries are not always repeated.

Key:
Type in all cases: toxicity, cell-based
[1] = system: U2OS; assay: Incucyte cell viability with U2OS; conditions: human, 10 µM, compound concentration 10 uM; note: filed as whole numbers so only -1 and 0 and 1 occur
[2] = system: HEK-293T; assay: Multiplex assay against HEK293T; conditions: human, 10 µM, compound concentration 10 uM;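 for Population Tubulin-Different-Phenotype (%): share of the cells with healthy nuclei that show this phenotype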
How it was run: (§1)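 Phenotypes for tubulin, mitochondrial mass and membrane permeability are expressed as per cents of healthy-nucleus cells. Cells were stained live at seeding with Hoechst33342, BioTracker Green Microtubule Cytoskeleton Dye, MitoTracker Red and Annexin V Alexa Fluor 680, then imaged after compound addition on a CQ1 microscope at 37°C and 5% CO2. Machine-learning gating in CellPathfinder separated Hoechst high-intensity objects from normal cells, divided normal cells by nuclear state (healthy, pyknosed, fragmented) and divided pyknosed cells into mitotic or apoptotic.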

[3] = system: Fibroblast; assay: Incucyte cell viability with human fibroblast; conditions: 10 µM, compound concentration 10 uM; note: filed as whole numbers so only -1 and 0 and 1 occur
[4] = system: HEK-293T; assay: Incucyte cell viability with HEK293T; conditions: human, 10 µM, compound concentration 10 uM; note: filed as whole numbers so only -1 and 0 and 1 occur
[5] = system: Fibroblast; assay: Multiplex assay against human fibroblast; conditions: 10 µM, compound concentration 10 uM; how it was run: as §1
[6] = system: U2OS; assay: Multiplex assay against U2OS; conditions: human, 10 µM, compound concentration 10 uM; how it was run: as §1
[7] = 0 h, replicate number 1, timepoint 0 hours
[8] = 0 h, replicate number 2, timepoint 0 hours
[9] = 6 h, replicate number 1, timepoint 6 hours
[10] = 12 h, replicate number 1, timepoint 12 hours
[11] = 18 h, replicate number 1, timepoint 18 hours
[12] = 24 h, replicate number 1, timepoint 24 hours
[13] = 6 h, replicate number 2, timepoint 6 hours

`C[C@@H]1CN(c2cc(-c3nn(C)c4ccc(OC5(C)CC5)cc34)ncn2)C[C@H](C)O1` [MLi-2-NC] was tested, and the “Growth Rate” value [1, 7] was 1, the “Growth Rate” value [1, 8] was 0 and the “Growth Rate” value [1, 9] was 1. For the same compound, the “Growth Rate” value [1, 10] was 1, the “Growth Rate” value [1, 11] was 0 and the “Growth Rate” value ([1]; 18 h, replicate number 2, timepoint 18 hours) was 1. The “Growth Rate” value [1, 12] was 0, the “Growth Rate” value ([1]; 24 h, replicate number 2, timepoint 24 hours) was 1 and the “Population Apoptotic (%)” value ([2]; 12 h, replicate 1) was 9% and 22%. For the same compound, the “Population Fragmented Nuclei (%)” value ([2]; 12 h, replicate 1) was 18% and 14%, the “Population Healthy Nuclei (%)” value ([2]; 12 h, replicate 1) was 55% and 62% and the “Population Hoechst High Intensity Objects (%)” value ([2]; 12 h, replicate 1) was 10% and 16%. The “Population Membrane Permeable-Phenotype (%)” value ([2]; 12 h, replicate 1) was 4% and 3%, the “Population Mitochondria Different-Phenotype (%)” value ([2]; 12 h, replicate 1) was 5% and 6% and the “Population Mitotic Cells (%)” value ([2]; 12 h, replicate 1) was 90% and 77%. The “Population Normal (%)” value ([2]; 12 h, replicate 1) was 89% and 83%, the “Population Pyknosed Nuclei (%)” value ([2]; 12 h, replicate 1) was 25% and 23% and the “Total Cell Count” value ([2]; 12 h, replicate 1) was 441 and 673. For the same compound, the “Population Apoptotic (%)” value ([2]; 12 h, replicate 2) was 6% and 12%, the “Population Fragmented Nuclei (%)” value ([2]; 12 h, replicate 2) was 7% and 4% and the “Population Healthy Nuclei (%)” value ([2]; 12 h, replicate 2) was 87% and 89%. The “Population Hoechst High Intensity Objects (%)” value ([2]; 12 h, replicate 2) was 2% and 3%, the “Population Membrane Permeable-Phenotype (%)” value ([2]; 12 h, replicate 2) was 2% and the “Population Mitochondria Different-Phenotype (%)” value ([2]; 12 h, replicate 2) was 8% and 14%. The “Population Mitotic Cells (%)” value ([2]; 12 h, replicate 2) was 93% and 87%, the “Population Normal (%)” value ([2]; 12 h, replicate 2) was 97% and 96% and the “Population Pyknosed Nuclei (%)” value ([2]; 12 h, replicate 2) was 4% and 6%. The “Population Tubulin-Different-Phenotype (%)” value ([2]; 12 h, replicate 2) was 5% and 14%, the “Total Cell Count” value ([2]; 12 h, replicate 2) was 1849 and 1412 and the “Population Apoptotic (%)” value ([2]; 24 h, replicate 1) was 11% and 25%. The “Population Fragmented Nuclei (%)” value ([2]; 24 h, replicate 1) was 16% and 12%, the “Population Healthy Nuclei (%)” value ([2]; 24 h, replicate 1) was 72% and 75% and the “Population Hoechst High Intensity Objects (%)” value ([2]; 24 h, replicate 1) was 6% and 11%. For the same compound, the “Population Membrane Permeable-Phenotype (%)” value ([2]; 24 h, replicate 1) was 3%, the “Population Mitochondria Different-Phenotype (%)” value ([2]; 24 h, replicate 1) was 1% and 5% and the “Population Mitotic Cells (%)” value ([2]; 24 h, replicate 1) was 88% and 74%. The “Population Normal (%)” value ([2]; 24 h, replicate 1) was 93% and 88%, the “Population Pyknosed Nuclei (%)” value ([2]; 24 h, replicate 1) was 10% and 12% and the “Total Cell Count” value ([2]; 24 h, replicate 1) was 505 and 711. For the same compound, the “Population Apoptotic (%)” value ([2]; 24 h, replicate 2) was 3% and 7%, the “Population Fragmented Nuclei (%)” value ([2]; 24 h, replicate 2) was 24% and 13% and the “Population Healthy Nuclei (%)” value ([2]; 24 h, replicate 2) was 73% and 83%. The “Population Hoechst High Intensity Objects (%)” value ([2]; 24 h, replicate 2) was 2% and 4%, the “Population Membrane Permeable-Phenotype (%)” value ([2]; 24 h, replicate 2) was 5% and the “Population Mitochondria Different-Phenotype (%)” value ([2]; 24 h, replicate 2) was 2% and 4%. For the same compound, the “Population Mitotic Cells (%)” value ([2]; 24 h, replicate 2) was 96% and 92%, the “Population Normal (%)” value ([2]; 24 h, replicate 2) was 97% and 95% and the “Population Pyknosed Nuclei (%)” value ([2]; 24 h, replicate 2) was 1% and 3%. The “Total Cell Count” value ([2]; 24 h, replicate 2) was 3187 and 2081, the “Growth Rate” value [3, 8] was 0 and the “Growth Rate” value [3, 9] was 0. For the same compound, the “Growth Rate” value [3, 13] was 1, the “Growth Rate” value [3, 10] was 1 and the “Growth Rate” value [3, 11] was 0. The “Growth Rate” value [3, 12] was 0, the “Growth Rate” value [4, 7] was 0 and the “Growth Rate” value [4, 9] was 1. For the same compound, the “Growth Rate” value [4, 13] was 0, the “Growth Rate” value [4, 10] was 0 and the “Growth Rate” value [4, 11] was 0. For the same compound, the “Growth Rate” value [4, 12] was 0, the “Population Apoptotic (%)” value ([5]; 12 h, replicate 1) was 65% and 70% and the “Population Fragmented Nuclei (%)” value ([5]; 12 h, replicate 1) was 24% and 21%. For the same compound, the “Population Healthy Nuclei (%)” value ([5]; 12 h, replicate 1) was 59% and 61%, the “Population Hoechst High Intensity Objects (%)” value ([5]; 12 h, replicate 1) was 9% and 12% and the “Population Mitochondria Different-Phenotype (%)” value ([5]; 12 h, replicate 1) was 3%. The “Population Mitotic Cells (%)” value ([5]; 12 h, replicate 1) was 34% and 29%, the “Population Normal (%)” value ([5]; 12 h, replicate 1) was 90% and 87% and the “Population Pyknosed Nuclei (%)” value ([5]; 12 h, replicate 1) was 16%. The “Total Cell Count” value ([5]; 12 h, replicate 1) was 234 and 261, the “Population Apoptotic (%)” value ([5]; 12 h, replicate 2) was 42% and 50% and the “Population Fragmented Nuclei (%)” value ([5]; 12 h, replicate 2) was 44% and 53%. The “Population Healthy Nuclei (%)” value ([5]; 12 h, replicate 2) was 36% and 42%, the “Population Hoechst High Intensity Objects (%)” value ([5]; 12 h, replicate 2) was 32% and 43% and the “Population Membrane Permeable-Phenotype (%)” value ([5]; 12 h, replicate 2) was 21% and 15%. For the same compound, the “Population Mitochondria Different-Phenotype (%)” value ([5]; 12 h, replicate 2) was 7% and 10%, the “Population Mitotic Cells (%)” value ([5]; 12 h, replicate 2) was 57% and 50% and the “Population Normal (%)” value ([5]; 12 h, replicate 2) was 67% and 56%. The “Population Tubulin-Different-Phenotype (%)” value ([5]; 12 h, replicate 2) was 21% and 20%, the “Total Cell Count” value ([5]; 12 h, replicate 2) was 56 and 83 and the “Population Apoptotic (%)” value ([5]; 24 h, replicate 1) was 45% and 61%. The “Population Fragmented Nuclei (%)” value ([5]; 24 h, replicate 1) was 25% and 27%, the “Population Healthy Nuclei (%)” value ([5]; 24 h, replicate 1) was 59% and 56% and the “Population Hoechst High Intensity Objects (%)” value ([5]; 24 h, replicate 1) was 12% and 11%. For the same compound, the “Population Membrane Permeable-Phenotype (%)” value ([5]; 24 h, replicate 1) was 9% and 7%, the “Population Mitochondria Different-Phenotype (%)” value ([5]; 24 h, replicate 1) was 3% and 9% and the “Population Mitotic Cells (%)” value ([5]; 24 h, replicate 1) was 54% and 38%. For the same compound, the “Population Normal (%)” value ([5]; 24 h, replicate 1) was 87% and 88%, the “Population Pyknosed Nuclei (%)” value ([5]; 24 h, replicate 1) was 14% and 16% and the “Population Tubulin-Different-Phenotype (%)” value ([5]; 24 h, replicate 1) was 8% and 22%. The “Total Cell Count” value ([5]; 24 h, replicate 1) was 282 and 230, the “Population Apoptotic (%)” value ([5]; 24 h, replicate 2) was 62% and 50% and the “Population Fragmented Nuclei (%)” value ([5]; 24 h, replicate 2) was 53% and 63%. The “Population Healthy Nuclei (%)” value ([5]; 24 h, replicate 2) was 21% and 28%, the “Population Hoechst High Intensity Objects (%)” value ([5]; 24 h, replicate 2) was 33% and 34% and the “Population Membrane Permeable-Phenotype (%)” value ([5]; 24 h, replicate 2) was 42% and 23%. For the same compound, the “Population Mitotic Cells (%)” value ([5]; 24 h, replicate 2) was 37% and 50%, the “Population Normal (%)” value ([5]; 24 h, replicate 2) was 66% and 65% and the “Population Tubulin-Different-Phenotype (%)” value ([5]; 24 h, replicate 2) was 42% and 30%. For the same compound, the “Total Cell Count” value ([5]; 24 h, replicate 2) was 48 and 70, the “Population Apoptotic (%)” value ([6]; 12 h, replicate 1) was 80% and 54% and the “Population Fragmented Nuclei (%)” value ([6]; 12 h, replicate 1) was 2%. For the same compound, the “Population Healthy Nuclei (%)” value ([6]; 12 h, replicate 1) was 93% and 87%, the “Population Hoechst High Intensity Objects (%)” value ([6]; 12 h, replicate 1) was 4% and 5% and the “Population Membrane Permeable-Phenotype (%)” value ([6]; 12 h, replicate 1) was 19% and 9%. For the same compound, the “Population Mitochondria Different-Phenotype (%)” value ([6]; 12 h, replicate 1) was 14% and 30%, the “Population Mitotic Cells (%)” value ([6]; 12 h, replicate 1) was 20% and 45% and the “Population Normal (%)” value ([6]; 12 h, replicate 1) was 95% and 94%. The “Population Pyknosed Nuclei (%)” value ([6]; 12 h, replicate 1) was 3% and 7%, the “Population Tubulin-Different-Phenotype (%)” value ([6]; 12 h, replicate 1) was 16% and 29% and the “Total Cell Count” value ([6]; 12 h, replicate 1) was 165 and 347. The “Population Apoptotic (%)” value ([6]; 12 h, replicate 2) was 50% and 40%, the “Population Fragmented Nuclei (%)” value ([6]; 12 h, replicate 2) was 5% and 7% and the “Population Healthy Nuclei (%)” value ([6]; 12 h, replicate 2) was 91% and 88%. For the same compound, the “Population Hoechst High Intensity Objects (%)” value ([6]; 12 h, replicate 2) was 9% and 15%, the “Population Membrane Permeable-Phenotype (%)” value ([6]; 12 h, replicate 2) was 14% and 7% and the “Population Mitochondria Different-Phenotype (%)” value ([6]; 12 h, replicate 2) was 21% and 26%. For the same compound, the “Population Mitotic Cells (%)” value ([6]; 12 h, replicate 2) was 50% and 60%, the “Population Normal (%)” value ([6]; 12 h, replicate 2) was 90% and 84% and the “Population Tubulin-Different-Phenotype (%)” value ([6]; 12 h, replicate 2) was 14% and 41%. For the same compound, the “Total Cell Count” value ([6]; 12 h, replicate 2) was 153 and 242, the “Population Apoptotic (%)” value ([6]; 24 h, replicate 1) was 44% and 50% and the “Population Healthy Nuclei (%)” value ([6]; 24 h, replicate 1) was 92%. For the same compound, the “Population Hoechst High Intensity Objects (%)” value ([6]; 24 h, replicate 1) was 1%, the “Population Membrane Permeable-Phenotype (%)” value ([6]; 24 h, replicate 1) was 10% and 3% and the “Population Mitochondria Different-Phenotype (%)” value ([6]; 24 h, replicate 1) was 16% and 21%. The “Population Mitotic Cells (%)” value ([6]; 24 h, replicate 1) was 55% and 50%, the “Population Normal (%)” value ([6]; 24 h, replicate 1) was 98% and the “Population Tubulin-Different-Phenotype (%)” value ([6]; 24 h, replicate 1) was 16% and 32%. For the same compound, the “Total Cell Count” value ([6]; 24 h, replicate 1) was 226 and 387, the “Population Fragmented Nuclei (%)” value ([6]; 24 h, replicate 2) was 4% and 3% and the “Population Healthy Nuclei (%)” value ([6]; 24 h, replicate 2) was 90% and 93%. The “Population Hoechst High Intensity Objects (%)” value ([6]; 24 h, replicate 2) was 11% and 4%, the “Population Membrane Permeable-Phenotype (%)” value ([6]; 24 h, replicate 2) was 12% and 8% and the “Population Mitochondria Different-Phenotype (%)” value ([6]; 24 h, replicate 2) was 27% and 18%. For the same compound, the “Population Normal (%)” value ([6]; 24 h, replicate 2) was 88% and 95%, the “Population Pyknosed Nuclei (%)” value ([6]; 24 h, replicate 2) was 4% and 3% and the “Population Tubulin-Different-Phenotype (%)” value ([6]; 24 h, replicate 2) was 18% and 37%. For the same compound, the “Total Cell Count” value ([6]; 24 h, replicate 2) was 183 and 245.
